The text below walks through data of ChEMBL document CHEMBL1926677, “Further structure-activity relationship studies on 8-substituted-3-[2-(diarylmethoxyethylidenyl)]-8-azabicyclo[3.2.1]octane derivatives at monoamine transporters” (Bioorg Med Chem, 2011).

The term pKi denotes −log10 of the Ki, conventionally taken in molar units. Read a high pKi as a small Ki.

pKi: −log10 of the molar value.

Assay [1] concerns the target Sodium-dependent dopamine transporter (Rattus norvegicus, UniProt P23977). Briefly: Displacement of [3H]WIN35428 from DAT in Sprague-Dawley rat brain homogenates after 1 hr by scintillation counting. The assay is classed as tissue-based. The procedure, abridged:
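Male Sprague-Dawley rats (200–250 g); caudate-putamen homogenised in ice-cold modified Krebs-HEPES buffer pH 7.4, washed by repeated 20,000 × g spins; fresh membranes ~0.3% w/v (150–300 µg protein). Nonspecific: 100 µM cocaine.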
A general note: Displacement assays read how much labelled ligand stays bound in the presence of the test substance.

For assay [2], the target named is Sodium-dependent serotonin transporter (Rattus norvegicus, UniProt P31652). Briefly: Displacement of [3H]citalopram from SERT in Sprague-Dawley rat brain homogenates after 60 mins by liquid scintillation counting. Type of assay: tissue-based. The procedure, abridged: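 Midbrain from male Sprague-Dawley rats (200–225 g), frozen, homogenised in 50 mM Tris with 120 mM NaCl, 5 mM KCl (pH 7.4, 25 °C), washed at 20,000 × g. Nonspecific: 1 µM citalopram. GF/B filters in polyethylenimine, liquid scintillation counting.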
Sequence of Sodium-dependent serotonin transporter (P31652 whole entry): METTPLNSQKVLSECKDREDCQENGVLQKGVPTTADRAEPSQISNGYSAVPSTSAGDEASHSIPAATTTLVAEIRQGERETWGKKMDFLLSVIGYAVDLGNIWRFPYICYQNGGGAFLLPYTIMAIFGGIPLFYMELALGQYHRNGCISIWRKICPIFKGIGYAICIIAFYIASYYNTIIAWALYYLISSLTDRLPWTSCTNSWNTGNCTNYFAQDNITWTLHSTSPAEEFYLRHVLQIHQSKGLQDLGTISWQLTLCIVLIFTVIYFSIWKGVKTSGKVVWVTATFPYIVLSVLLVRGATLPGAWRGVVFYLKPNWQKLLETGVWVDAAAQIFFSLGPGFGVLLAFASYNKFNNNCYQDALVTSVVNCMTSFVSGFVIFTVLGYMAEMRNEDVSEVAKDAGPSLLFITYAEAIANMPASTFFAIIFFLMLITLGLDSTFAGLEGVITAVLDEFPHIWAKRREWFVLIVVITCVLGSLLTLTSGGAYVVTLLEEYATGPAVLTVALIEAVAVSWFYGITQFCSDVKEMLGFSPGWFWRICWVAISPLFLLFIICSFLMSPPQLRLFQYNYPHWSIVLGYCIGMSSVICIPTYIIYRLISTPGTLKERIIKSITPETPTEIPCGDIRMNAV

The species entered for assay [3] is Rattus norvegicus. Description: Selectivity ratio of Ki for NET in Sprague-Dawley rat brain cortex membranes to Ki for DAT in Sprague-Dawley rat brain homogenates. The assay is classed as cell membranes. As to conditions: Membrane.
The species entered for assay [4] is Rattus norvegicus. Briefly: Selectivity ratio of Ki for SERT in Sprague-Dawley rat brain homogenates to Ki for DAT in Sprague-Dawley rat brain homogenates. Type of assay: tissue-based.
Another assay has as its target Transporter (Rattus norvegicus, UniProt Q63380). Briefly: Displacement of [3H]nisoxetine from NET in Sprague-Dawley rat brain cortex membranes after 1 hr. Type of assay: cell membranes, Membrane. The procedure, abridged: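 Rat frontal cortex membranes in 50 mM Tris, 120 mM NaCl, 5 mM KCl, pH 7.4, washed at 50,000 × g, 8 mg wet tissue/tube. 0.5 nM [3H]nisoxetine, 1 h on ice; GF/B filters presoaked in 0.05% PEI. Nonspecific: 1 µM desipramine. Compounds first screened at 1 µM for displacement.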

The nature of assay [5]: Selectivity ratio of DAT over SERT.

Sequence of Sodium-dependent dopamine transporter (P23977 whole entry): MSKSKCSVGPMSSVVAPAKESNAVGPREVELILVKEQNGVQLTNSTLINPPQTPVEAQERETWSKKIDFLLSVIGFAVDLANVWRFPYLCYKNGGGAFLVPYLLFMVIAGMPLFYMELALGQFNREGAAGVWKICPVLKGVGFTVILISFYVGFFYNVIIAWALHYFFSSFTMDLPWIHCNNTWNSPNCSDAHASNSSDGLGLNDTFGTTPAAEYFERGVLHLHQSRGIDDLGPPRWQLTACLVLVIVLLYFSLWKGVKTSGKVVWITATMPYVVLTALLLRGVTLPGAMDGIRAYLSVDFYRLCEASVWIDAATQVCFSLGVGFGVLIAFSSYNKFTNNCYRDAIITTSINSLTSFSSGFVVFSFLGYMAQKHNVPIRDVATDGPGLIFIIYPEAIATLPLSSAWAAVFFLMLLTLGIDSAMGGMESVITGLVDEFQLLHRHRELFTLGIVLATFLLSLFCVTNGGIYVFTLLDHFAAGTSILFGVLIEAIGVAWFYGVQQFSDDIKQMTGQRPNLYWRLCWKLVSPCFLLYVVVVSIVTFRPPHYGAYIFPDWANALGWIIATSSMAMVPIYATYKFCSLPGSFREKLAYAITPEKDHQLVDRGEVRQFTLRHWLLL
Sequence of Transporter (Q63380 whole entry): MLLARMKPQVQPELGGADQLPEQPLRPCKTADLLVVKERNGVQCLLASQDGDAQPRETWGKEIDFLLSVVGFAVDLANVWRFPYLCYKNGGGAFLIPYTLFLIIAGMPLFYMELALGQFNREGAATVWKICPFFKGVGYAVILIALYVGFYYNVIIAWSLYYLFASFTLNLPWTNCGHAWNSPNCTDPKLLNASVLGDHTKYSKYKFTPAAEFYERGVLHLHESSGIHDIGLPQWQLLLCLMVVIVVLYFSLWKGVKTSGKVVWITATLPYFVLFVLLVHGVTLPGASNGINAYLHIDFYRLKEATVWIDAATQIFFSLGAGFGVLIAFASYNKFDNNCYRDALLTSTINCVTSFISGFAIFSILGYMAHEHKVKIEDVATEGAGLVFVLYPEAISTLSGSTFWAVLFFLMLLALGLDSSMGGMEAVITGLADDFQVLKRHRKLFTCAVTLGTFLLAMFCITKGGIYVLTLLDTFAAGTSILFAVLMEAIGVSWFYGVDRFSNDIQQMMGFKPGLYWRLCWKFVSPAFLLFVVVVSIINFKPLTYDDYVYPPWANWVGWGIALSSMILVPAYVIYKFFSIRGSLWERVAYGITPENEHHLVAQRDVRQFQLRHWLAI

For the compound `C#CCN1[C@@H]2CC[C@H]1C/C(=C/COC(c1ccccc1)c1ccccc1)C2`, the pKi in assay [1] was 6.27.
With `Fc1ccc(C(OC/C=C2\C[C@H]3CC[C@@H](C2)N3Cc2ccccc2)c2ccc(F)cc2)cc1`, in assay [2], the pKi was 5.65.
`C=CCN1[C@@H]2CC[C@H]1C/C(=C/COC(c1ccccc1)c1ccccc1)C2` had a pKi in assay [1] of 6.84.
As for `C=CCN1[C@@H]2CC[C@H]1C/C(=C/COC(c1ccc(F)cc1)c1ccc(F)cc1)C2`, the Ratio Ki turned out to be 149 in the assay listed under Rattus norvegicus [3] and 167 in the assay listed under Rattus norvegicus [4]. The pKi in assay [1] is 7.68; in assay [2], 5.46; at Transporter, 5.51.
As for `CCN1[C@@H]2CC[C@H]1C/C(=C/COC(c1ccccc1)c1ccccc1)C2`, the pKi in assay [1] was 6.54.
Turning to `Fc1ccc(C(OC/C=C2\C[C@H]3CC[C@@H](C2)N3Cc2ccc(Cl)cc2)c2ccc(F)cc2)cc1`, the Ratio Ki in the assay listed under Rattus norvegicus [3] was found to be 1360; in the assay filed under Rattus norvegicus [4] it was 168. Further, the pKi in assay [1] is 8.41; in assay [2], 6.18; on Transporter, 5.28.
As to `C(/COC(c1ccccc1)c1ccccc1)=C1/C[C@H]2CC[C@@H](C1)N2CCCc1ccccc1`, in assay [5], the Ratio stood at 300.
With `C(/COC(c1ccccc1)c1ccccc1)=C1/C[C@H]2CC[C@@H](C1)N2Cc1ccccc1`, the Ratio Ki in the assay listed under Rattus norvegicus [3] came out at 29; in the assay filed under Rattus norvegicus [4], 113. The pKi in assay [1] is 7.32; in assay [2] it was 5.27; at Transporter, 5.86. For the same compound, the Ratio in assay [5] was 300.
As for `Cc1ccc(CN2[C@@H]3CC[C@H]2C/C(=C/COC(c2ccc(F)cc2)c2ccc(F)cc2)C3)cc1`, the Ratio Ki worked out at 450 in the assay listed under Rattus norvegicus [3] and 68 in the assay listed under Rattus norvegicus [4]. Further, the pKi was 8.21 in assay [1], 6.39 in assay [2] and 5.56 at Transporter.
For `Fc1ccc(CN2[C@@H]3CC[C@H]2C/C(=C/COC(c2ccccc2)c2ccccc2)C3)cc1` the same measures were 477, 585, 8.15, 5.39 and 5.48.
For `Fc1ccc(CN2[C@@H]3CC[C@H]2C/C(=C/COC(c2ccc(F)cc2)c2ccc(F)cc2)C3)cc1`, in that order: 643, 234, 8.31, 5.94 and 5.50.
For `Fc1ccc(C(OC/C=C2\C[C@H]3CC[C@@H](C2)N3CC2CC2)c2ccc(F)cc2)cc1` the same measures were 625, 1060, 8.40, 5.37 and 5.60.
As to `Clc1ccc(CN2[C@@H]3CC[C@H]2C/C(=C/COC(c2ccccc2)c2ccccc2)C3)cc1`, the values for the Ratio Ki in the assay filed under Rattus norvegicus [3] and in the assay filed under Rattus norvegicus [4] were 554 and 72, respectively. For the same compound, the pKi in assay [1] was 8.12; in assay [2], 6.26; on Transporter, 5.57.
With `CN1[C@@H]2CC[C@H]1C/C(=C/COC(c1ccc(F)cc1)c1ccc(F)cc1)C2`, the pKi in assay [1] was 7.72. Moreover, the Ratio in assay [5] came out at 300.
On to `CCCN1[C@@H]2CC[C@H]1C/C(=C/COC(c1ccc(F)cc1)c1ccc(F)cc1)C2`, for which the Ratio Ki in the assay listed under Rattus norvegicus [3] is 69; in the assay listed under Rattus norvegicus [4], 133. For the same compound, the results for the pKi (in assay [1]; in assay [2]; on Transporter) were 7.39, 5.26 and 5.55, respectively.
In turn, `C(/COC(c1ccccc1)c1ccccc1)=C1/C[C@H]2CC[C@@H](C1)N2CC1CC1` showed a pKi in assay [1] of 6.77.
On to `Fc1ccc(C(OC/C=C2\C[C@H]3CC[C@@H](C2)N3CCCc2ccccc2)c2ccc(F)cc2)cc1`, for which the Ratio in assay [5] stood at 300.
On to `CN1[C@@H]2CC[C@H]1C/C(=C/COC(c1ccccc1)c1ccccc1)C2`, for which, in assay [1], the negative-log Ki (pKi) was 6.89. Besides, the Ratio in assay [5] worked out at 300.
Turning to `Cc1ccc(CN2[C@@H]3CC[C@H]2C/C(=C/COC(c2ccccc2)c2ccccc2)C3)cc1`, the Ratio Ki in the assay listed under Rattus norvegicus [3] is 136; in the assay listed under Rattus norvegicus [4], 57. Further, the pKi in assay [1] was 7.89; in assay [2], 6.13; on Transporter, 5.75.
For `CCN1[C@@H]2CC[C@H]1C/C(=C/COC(c1ccc(F)cc1)c1ccc(F)cc1)C2`, in that order: 89, 149, 7.40, 5.22 and 5.45.
Compound `CCCN1[C@@H]2CC[C@H]1C/C(=C/COC(c1ccccc1)c1ccccc1)C2` gave a pKi in assay [1] of 6.61.
